Test results published in ChEMBL document CHEMBL3525900, “Pharmacokinetics, distribution, and metabolism of [14C]sunitinib in rats, monkeys, and humans” (Drug Metab Dispos, 2012).

Legend:
Brain [1] = assay: Drug concentration in male albino rat brain assessed as radioactivity per gram of tissue at 20 mg/kg administered as single dose via gastric gavage measured after 3 hrs by autoradiographic analysis; format: ADME, organism-based; set-up: dose 20 mg/kg, dosed compound name [14C]Sunitinib; settings: in vivo, po
Zone of skin [2] = assay: Drug concentration in male albino rat abdomen skin assessed as radioactivity per gram of tissue at 20 mg/kg administered as single dose via gastric gavage measured after 24 hrs by autoradiographic analysis; format: ADME, organism-based; set-up: dose 20 mg/kg, dosed compound name [14C]Sunitinib; settings: in vivo, po
[3] = Drug concentration in female albino rat uterus assessed as radioactivity per gram of tissue at 20 mg/kg administered as single dose via gastric gavage measured after 6 hrs by autoradiographic analysis; format: ADME, organism-based; set-up: dose 20 mg/kg, dosed compound name [14C]Sunitinib; settings: in vivo, po
Kidney = assay: Drug concentration in female albino rat kidney assessed as radioactivity per gram of tissue at 20 mg/kg administered as single dose via gastric gavage measured after 24 hrs by autoradiographic analysis; format: ADME, organism-based; set-up: dose 20 mg/kg, dosed compound name [14C]Sunitinib; settings: in vivo, po
Summary of the method: (§1)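 Sprague Dawley albino rats, ca 7-8 weeks old, dosed once by gastric gavage with [14C]sunitinib L-malate (15 mg freebase/kg, 100 µCi/kg). One male and one female killed by CO2 at 3, 6, 24, 72 and 168 h. Carcasses frozen in solid CO2/hexane, embedded and cut into 30 µm sagittal sections, then freeze-dried. Radioactivity quantified by whole-body autoradiography against standards by regression, background subtracted.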

Spinal cord [4] = assay: Drug concentration in male albino rat spinal cord assessed as radioactivity per gram of tissue at 20 mg/kg administered as single dose via gastric gavage measured after 6 hrs by autoradiographic analysis; format: ADME, organism-based; set-up: dose 20 mg/kg, dosed compound name [14C]Sunitinib; settings: in vivo, po
[5] = Drug recovery in feces of female cynomolgus monkey at 6 mg/kg, po administered as single dose during 0 to 336 hrs by liquid scintillation counting; format: ADME, organism-based, Macaca fascicularis; set-up: dose 6 mg/kg, dosed compound name [14C]Sunitinib, route oral; settings: in vivo
[6] = Drug concentration in male albino rat bladder assessed as radioactivity per gram of tissue at 20 mg/kg administered as single dose via gastric gavage measured after 3 hrs by autoradiographic analysis; format: ADME, organism-based, Urinary bladder; set-up: dose 20 mg/kg, dosed compound name [14C]Sunitinib; settings: in vivo, po
Spinal cord [7] = assay: Drug concentration in female albino rat spinal cord assessed as radioactivity per gram of tissue at 20 mg/kg administered as single dose via gastric gavage measured after 24 hrs by autoradiographic analysis; format: ADME, organism-based; set-up: dose 20 mg/kg, dosed compound name [14C]Sunitinib; settings: in vivo, po
[8] = Drug concentration in female albino rat pituitary gland assessed as radioactivity per gram of tissue at 20 mg/kg administered as single dose via gastric gavage measured after 6 hrs by autoradiographic analysis; format: ADME, organism-based; set-up: dose 20 mg/kg, dosed compound name [14C]Sunitinib; settings: in vivo, po; summary of the method: as §1
Zone of skin [9] = assay: Drug concentration in female Lister Hooded pigmented rat abdomen skin assessed as radioactivity per gram of tissue at 20 mg/kg administered as single dose via gastric gavage measured after 336 hrs by autoradiographic analysis; format: ADME, organism-based; set-up: dose 20 mg/kg, dosed compound name [14C]Sunitinib; settings: in vivo, po
Summary of the method: (§2)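 Pigmented Lister Hooded rats, 7-8 weeks old, received [14C]sunitinib L-malate by gavage at 20 mg/kg (15 mg freebase/kg, 100 µCi/kg). One rat per sex was killed by CO2 at each of 24, 72, 168 and 336 h. Carcasses were frozen in solid CO2/hexane and cut into 30 µm sagittal sections, then freeze-dried. Tissue radioactivity was quantified by whole-body autoradiography calibrated against standards by regression (LOQ 0.04–0.06 µg eq/g).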

[10] = Drug concentration in male albino rat pituitary gland assessed as radioactivity per gram of tissue at 20 mg/kg administered as single dose via gastric gavage measured after 72 hrs by autoradiographic analysis; format: ADME, organism-based; set-up: dose 20 mg/kg, dosed compound name [14C]Sunitinib; settings: in vivo, po
[11] = Drug concentration in male albino rat bladder assessed as radioactivity per gram of tissue at 20 mg/kg administered as single dose via gastric gavage measured after 24 hrs by autoradiographic analysis; format: ADME, organism-based, Urinary bladder; set-up: dose 20 mg/kg, dosed compound name [14C]Sunitinib; settings: in vivo, po
[12] = Drug concentration in male Lister Hooded pigmented rat lachrymal gland assessed as radioactivity per gram of tissue at 20 mg/kg administered as single dose via gastric gavage measured after 24 hrs by autoradiographic analysis; format: ADME, organism-based; set-up: dose 20 mg/kg, dosed compound name [14C]Sunitinib; settings: in vivo, po
Liver = assay: Drug concentration in male albino rat liver assessed as radioactivity per gram of tissue at 20 mg/kg administered as single dose via gastric gavage measured after 6 hrs by autoradiographic analysis; format: ADME, organism-based; set-up: dose 20 mg/kg, dosed compound name [14C]Sunitinib; settings: in vivo, po
[13] = Drug concentration in male albino rat thyroid gland assessed as radioactivity per gram of tissue at 20 mg/kg administered as single dose via gastric gavage measured after 72 hrs by autoradiographic analysis; format: ADME, organism-based; set-up: dose 20 mg/kg, dosed compound name [14C]Sunitinib; settings: in vivo, po
[14] = Drug concentration in female albino rat uterus assessed as radioactivity per gram of tissue at 20 mg/kg administered as single dose via gastric gavage measured after 24 hrs by autoradiographic analysis; format: ADME, organism-based; set-up: dose 20 mg/kg, dosed compound name [14C]Sunitinib; settings: in vivo, po
Cynomolgus monkey = assay: Terminal half life as total radioactivity in male cynomolgus monkey plasma at 6 mg/kg, po administered as single dose by LC/MS/MS analysis; format: ADME, organism-based, Macaca fascicularis; set-up: dose 6 mg/kg, dosed compound name [14C]Sunitinib, route oral; settings: in vivo
Zone of skin [15] = assay: Drug concentration in female albino rat abdomen skin assessed as radioactivity per gram of tissue at 20 mg/kg administered as single dose via gastric gavage measured after 3 hrs by autoradiographic analysis; format: ADME, organism-based; set-up: dose 20 mg/kg, dosed compound name [14C]Sunitinib; settings: in vivo, po
Summary of the method: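 Sprague Dawley (albino) rats, ca 7-8 weeks old, received a single gastric-gavage dose of [14C]sunitinib L-malate at 20 mg/kg (15 mg freebase/kg, 100 µCi/kg). One animal per sex killed by CO2 at 3, 6, 24, 72 and 168 h, then frozen in CO2/hexane. 30 µm sagittal sections were cut and freeze-dried. Radioactivity per gram quantified by whole-body autoradiography using regression against standards. LOQ 0.04–0.06 µg freebase equiv/g.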

Rattus norvegicus = assay: Total drug recovery in male Sprague-Dawley rat at 15 mg/kg, po administered as single dose during 0 to 72 hrs by liquid scintillation counting; format: ADME, organism-based; set-up: dose 15 mg/kg, dosed compound name [14C]Sunitinib, route oral; settings: in vivo
Spinal cord [16] = assay: Drug concentration in female albino rat spinal cord assessed as radioactivity per gram of tissue at 20 mg/kg administered as single dose via gastric gavage measured after 6 hrs by autoradiographic analysis; format: ADME, organism-based; set-up: dose 20 mg/kg, dosed compound name [14C]Sunitinib; settings: in vivo, po
[17] = Drug concentration in male albino rat salivary gland assessed as radioactivity per gram of tissue at 20 mg/kg administered as single dose via gastric gavage measured after 3 hrs by autoradiographic analysis; format: ADME, organism-based; set-up: dose 20 mg/kg, dosed compound name [14C]Sunitinib; settings: in vivo, po
Heart = assay: Drug concentration in male albino rat heart assessed as radioactivity per gram of tissue at 20 mg/kg administered as single dose via gastric gavage measured after 24 hrs by autoradiographic analysis; format: ADME, organism-based; set-up: dose 20 mg/kg, dosed compound name [14C]Sunitinib; settings: in vivo, po
[18] = Drug concentration in female albino rat thyroid gland assessed as radioactivity per gram of tissue at 20 mg/kg administered as single dose via gastric gavage measured after 72 hrs by autoradiographic analysis; format: ADME, organism-based; set-up: dose 20 mg/kg, dosed compound name [14C]Sunitinib; settings: in vivo, po
Zone of skin [19] = assay: Drug concentration in male Lister Hooded pigmented rat abdomen skin assessed as radioactivity per gram of tissue at 20 mg/kg administered as single dose via gastric gavage measured after 168 hrs by autoradiographic analysis; format: ADME, organism-based; set-up: dose 20 mg/kg, dosed compound name [14C]Sunitinib; settings: in vivo, po
Lung = assay: Drug concentration in female albino rat lung assessed as radioactivity per gram of tissue at 20 mg/kg administered as single dose via gastric gavage measured after 24 hrs by autoradiographic analysis; format: ADME, organism-based; set-up: dose 20 mg/kg, dosed compound name [14C]Sunitinib; settings: in vivo, po; summary of the method: as §1
Brain [20] = assay: Drug concentration in male albino rat brain assessed as radioactivity per gram of tissue at 20 mg/kg administered as single dose via gastric gavage measured after 6 hrs by autoradiographic analysis; format: ADME, organism-based; set-up: dose 20 mg/kg, dosed compound name [14C]Sunitinib; settings: in vivo, po
[21] = Drug concentration in male albino rat bone marrow assessed as radioactivity per gram of tissue at 20 mg/kg administered as single dose via gastric gavage measured after 3 hrs by autoradiographic analysis; format: ADME, organism-based; set-up: dose 20 mg/kg, dosed compound name [14C]Sunitinib; settings: in vivo, po
Thymus [22] = assay: Drug concentration in male Lister Hooded pigmented rat thymus assessed as radioactivity per gram of tissue at 20 mg/kg administered as single dose via gastric gavage measured after 168 hrs by autoradiographic analysis; format: ADME, organism-based; set-up: dose 20 mg/kg, dosed compound name [14C]Sunitinib; settings: in vivo, po
Zone of skin [23] = assay: Drug concentration in female Lister Hooded pigmented rat abdomen skin assessed as radioactivity per gram of tissue at 20 mg/kg administered as single dose via gastric gavage measured after 168 hrs by autoradiographic analysis; format: ADME, organism-based; set-up: dose 20 mg/kg, dosed compound name [14C]Sunitinib; settings: in vivo, po; summary of the method: as §2
Thymus [24] = assay: Drug concentration in female albino rat thymus assessed as radioactivity per gram of tissue at 20 mg/kg administered as single dose via gastric gavage measured after 3 hrs by autoradiographic analysis; format: ADME, organism-based; set-up: dose 20 mg/kg, dosed compound name [14C]Sunitinib; settings: in vivo, po

## CCN(CC)CCNC(=O)c1c(C)[nH]c(/[14CH]=C2\C(=O)Nc3ccc(F)cc32)c1C.O=C(O)C[C@H](O)C(=O)O
Brain [1]
  Radiolabel recovery: 0.3 ugequiv
Zone of skin [2]
  Radiolabel recovery: 3.39 ugequiv
[3]
  Radiolabel recovery: 6.63 ugequiv
Kidney
  Radiolabel recovery: 4.79 ugequiv
Spinal cord [4]
  Radiolabel recovery: 0.29 ugequiv
[5]
  Radiolabel recovery: 84.1%
[6]
  Radiolabel recovery: 3.22 ugequiv
Spinal cord [7]
  Radiolabel recovery: 0.07 ugequiv
[8]
  Radiolabel recovery: 20.88 ugequiv
Zone of skin [9]
  Radiolabel recovery: 0.36 ugequiv
[10]
  Radiolabel recovery: 2.7 ugequiv
[11]
  Radiolabel recovery: 0.35 ugequiv
[12]
  Radiolabel recovery: 0.94 ugequiv
Liver
  Radiolabel recovery: 10.7 ugequiv
[13]
  Radiolabel recovery: 0.24 ugequiv
[14]
  Radiolabel recovery: 0.96 ugequiv
Cynomolgus monkey
  beta t1/2: 222 h
Zone of skin [15]
  Radiolabel recovery: 3.16 ugequiv
Rattus norvegicus
  Radiolabel recovery: 85.1%
Spinal cord [16]
  Radiolabel recovery: 0.35 ugequiv
[17]
  Radiolabel recovery: 17.24 ugequiv
Heart
  Radiolabel recovery: 0.36 ugequiv
[18]
  Radiolabel recovery: 0.26 ugequiv
Zone of skin [19]
  Radiolabel recovery: 0.58 ugequiv
Lung
  Radiolabel recovery: 1.64 ugequiv
Brain [20]
  Radiolabel recovery: 0.34 ugequiv
[21]
  Radiolabel recovery: 7.55 ugequiv
Thymus [22]
  Radiolabel recovery: 0.06 ugequiv
Zone of skin [23]
  Radiolabel recovery: 0.17 ugequiv
Thymus [24]
  Radiolabel recovery: 9.36 ugequiv
